System: MS2 coat protein
Test: apparent Kd, MS2 coat protein; higher = weaker binding; RNA-MaP array; FMN 200 µM where present
In short: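 Binding was read on Illumina sequencing-chip clusters where stalled E. coli RNA polymerase had transcribed each design. A titration of SNAP-549-labelled MS2 coat protein began at 0.7 or 1.5 nM and doubled to 3 µM, once without ligand and once with constant ligand, in 100 mM Tris-HCl pH 7.5, 80 mM KCl, 4 mM MgCl2, BSA, DTT, yeast tRNA and Tween-20. The apparent Kd is the median of filtered per-cluster binding-curve fits, based on green signal normalised to red-channel RNA signal and control-cluster median Fmax.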

[1] = designed as: ON switch for flavin mononucleotide, no ligand
[2] = ligand present: flavin mononucleotide, designed as: ON switch for flavin mononucleotide
[3] = designed as: OFF switch for flavin mononucleotide, no ligand
[4] = ligand present: flavin mononucleotide, designed as: OFF switch for flavin mononucleotide

Sequence | apparent Kd [1] [nM] | apparent Kd [2] [nM] | apparent Kd [3] [nM] | apparent Kd [4] [nM]
ACAUGCAUAGCGAUAUGAUCGAGAGAUCAUGUCGCUAAAUUUAGAAGGACAUGAGGAUCACCCAUGUAGGAUAUGGGAGCAUGC | 87.9 | 17.1 |  | 
UGUGCGUAUGUGAGGAUAUGCUGGUCCUUGGAUCGGCAGAAGGCACAUGAGGAUCACCCAUGUGGUGUCGUUCA |  |  | 264 | 27.2
AUCAUGUCAGGAUAUGUGAUAUGGAUCUUCGGAUCAAGUUCACAGAAGGGACAUGAGGAUCACCCAUGUCGAAC |  |  | 50.6 | 91.7
UUUUAACAUGAGGAUCACCCAUGUGAGGAUAUCGAAAUUUAUAUUAAUAUUAAUUUUACGAGAAGGCACAUUUU |  |  | 112 | 100
AAUUUACAGGGAGGAUAUACAUGAGGAUCACCCAUGUAAUCAUAUGAUAUUUUUUUUGUAUGAGUGUAGAAGGCCCAAAUAACA |  |  | 9.27 | 11.4
GGUAUACUGCAGGAUAUUAGCUGAGAUAUCCGCUGAGAAGGGCAGACAUGAGGAUCACCCAUGUACCGAGUAGU |  |  | 31.9 | 18.8
GACAUGAGGAUCACCCAUGUCCCUCCAGAAGGCUGGCGCGCGAAACCUAAAUCAGUUCCGGGCACAGAGGAUAUGGGCGGUUGG | 164 | 34.3 |  | 
UAAUUUUUGACAGGAUAUCCAUGUACAUGAGGAUCACCCAUGUAAAAGGGUAGCCUCAUCGGGCAGGAGAAGGGUCGAUAGGCG |  |  | 249 | 134
UGGUACAACGGAGGAUAUCAUGUAGAUACAUGAGGAUCACCCAUGUCGAUGGAGACAUCGGAGAUUGAGAAGGCCGUUGUACCU | 692 | 30.1 |  | 
GAUUUGUGAGGAUAUACAUGAGGAUCACCCAUGUGUGUCCAUACGCGUGAGUCUUCAUGUAGAAGGCGCGGGUC |  |  | 17.1 | 15.6
GUAAUUACGAGAGGAUAUUGACAUGAGGAUCACCCAUGUAUUUGGGAGUGUUCACUGAAUUCUUACGAGAAGGCUCGUAAAUAC |  |  | 213 | 214
GGACGUCACAUUAACAUGAGGAUCACCCAUGUCUAUAGACAUGAGGAUAUGGAUCCUAAUUGGAUCCAGAAGGCAUGGACGUCC | 787 | 46.3 |  | 
CACAGGGAUUCAGGAUAUAUUAGCCGAGGCCGCGUAGAAGGGAAAUCCUGACAUGAGGAUCACCCAUGUUAACCCGCCUUCCAU | 37.6 | 42 |  | 
AGGAGUAAAGGGAAUAACAUGAGGAUCACCCAUGUAUGGGAGAGAAGGCAUAUCGGAGGACGAUAUGAGGAUAUUUAAACUCUA | 62.6 | 18.7 |  | 
AACAGGUCAGGAUAUACAUGAGGAUCACCCAUGUAACAAGCGGAGGCGACUUCUCAAGGUAGAAGGGAUCUCCG |  |  | 19.8 | 18.9
GCCAUCGCAUGAGGAUAUGCUCCCGUUUCGGGAGCAGAAGGCAUGUAAUAAGACAUGAGGAUCACCCAUGUAGUUAAGAUGGCA | 7.36 | 5.32 |  | 
GUCAGCUCGUGAGGAUAUACAACACUGCUUCGGCAGUGUAUUAAGAUCACAUGAGGAUCACCCAUGUAGAAGGCACGAGCUUAU |  |  | 13.5 | 233
GGGCUCGGAGGAUAUACAAUGGGCCCGGGAAACCGGGCCCUACAUGAGGAUCACCCAUGUAGAAGGUCGGGUCU |  |  | 15.5 | 24.1
CCAUGUUAGCAGGAUAUGCAAUAAAUCUUUUAAGCAGAAGGGCUUACAUGAGGAUCACCCAUGUAUAAAGUCAA |  |  | 19.8 | 45.6
CAGGUAGACUGAGGAUAUACACAAAACAGCUAGUCUAUCUAGCUGCUCACAUGAGGAUCACCCAUGUAGAAGGCAGUCUGCCUG |  |  | 18.4 | 37.8
GCGUAAUAGGUGUAGCUAGUCGUGCAAGAAGGGUGGUGAACAUGAGGAUCACCCAUGUGGUCAGUACAGGAUAUUGCUAUACGA | 561 | 162 |  | 
GUGACGAUGUAAGGAUAUGCAGUGGAUAACACUGCAGAAGGUACAUGAGGAUCACCCAUGUAACUCUAAUAAUAAUAACGUCAC |  |  | 12.1 | 17
CUUGUGUGAGGAUAUGACAAUGGUAUCUUCGGAUACCAUUGUCAGAAGGUACAUGAGGAUCACCCAUGUAGAUC |  |  | 91 | 140
GGAUGAGCAAUAGGAUAUGCUGGGAUUGAAUGGGUAGAAGGAUUUCUAGUGGGAAAGACAUGAGGAUCACCCAUGUCGCGGACC | 25.2 | 26.6 |  | 
GUCGUGUGAGGAUAUCGAUUAUGGAAGUCUAGAUCCAUACGCGAGAAGGCACAUGAGGAUCACCCAUGUAAUGG |  |  | 337 | 96.1
UAUUCACAUGAGGAUCACCCAUGUAGAAGGCCGAGCCUGGCCACGGUUACAAGCCGUGGAGAGCCGGAGGAUAUACAGCUGGUG |  |  | 140 | 27.8
CCGGAUAUGCAGGAUAUCGUAACGGAAACGUUACGAGAAGGGUAUACAUGAGGAUCACCCAUGUGUCCUACCGG |  |  | 28.1 | 32.3
ACAUGAGGAUCACCCAUGUUCACAUAGGAUAUUGAUUAUAUUGGAUAUAUUUUUUUUAUAAUACACAAGAAGGAUGCAAGAUGG | 19.3 | 16.3 |  | 

Sequence | apparent Kd [1] [nM] | apparent Kd [2] [nM] | apparent Kd [3] [nM] | apparent Kd [4] [nM]
UGGUACUAGGGAGGAUAUGGGAAGAUACAUGAGGAUCACCCAUGUUUAAGAAUGCCGAGAGGCAACCAGAAGGCCCUAGUACCU | 8.27 | 5.57 |  | 
UCCGUGUGAGGAUAUUACGCUGUUCGGGAAACGCUCAUAGGUAAGAAGGCACAUGAGGAUCACCCAUGUCCAUA |  |  | 23.7 | 54.8
AGUUAAUAUCGAGGAUAUAAGUCUAAGACAUGAGGAUCACCCAUGUAUGUCUUAGAAGGCGAUAUUAACAGCAUGUUACAUGCA | 53.2 | 9.67 |  | 
CUUGUUGUCGAGGAUAUGCACCAGCUCACUGACGCAGAAGGCGACACAUGAGGAUCACCCAUGUCAGUUCGCGU |  |  | 37.4 | 225
AUCAGCUCGUCAGGAUAUACGUCACUGCGUCAGCAGUGUGGUAAGAUCACAUGAGGAUCACCCAUGUAGAAGGGACGAGCCGAU |  |  | 13.2 | 306
AUAGCAACAUGAGGAUCACCCAUGUAGGAUAUCGCUAUUGUAAUCAUGAAACAUGAUUACAAUAGCGAGAAGGACAUAUGCUAC |  |  | 9.33 | 11
GCGUUACAUGAGGAUCACCCAUGUGAGGAUAUGGUUCGGUACUGUCCUGUCGCGUACUCCAGAAGGCACGUGUC |  |  | 31.3 | 34.7
AGAUAACACCAGAAGGACAUGAGGAUCACCCAUGUAGGAUAUGGGCAUCACUCGAGAAAGAAAAGACCAAGUGGACACGCGGUC | 117 | 10.7 |  | 
GUCGGAAACGACAAAAGUAGCAUAGGAGAAGGCAUGUCAUAAGACAUGAGGAUCACCCAUGUGCAUGAGGAUAUCCUAUGCUAC | 5.53 | 4.98 |  | 
CGUGACGACAUAGGAUAUUGAUACAUGAGGAUCACCCAUGUCACCCAUUUAUCUCUAAGUGUUGACAAGAAGGAUGUGGUCACG | 10.1 | 9.33 |  | 
GUGUUACAUGAGGAUCACCCAUGUGAGGAUAUCAUGCUUCGUAGUAAACUACGAAGUGUGAGAAGGCACAUGAC |  |  | 265 | 806
AAAAGACAUGAGGAUCACCCAUGUCAAGACGUGGGAGGAUAUGUAUGGAAACCAGACUGUACAGAAGGCCUCUGUC | 57 | 70.5 |  | 
UUUGUCAUCGAGAAGGCCUCAACAUGAGGAUCACCCAUGUUGUAAUAUGGGAGGAUAUCGAUGAUACAGCUACGUUUCGUAGGG | 18.1 | 5.6 |  | 
GAAAACAGAGGAUAUACAAAAUUGACACGAAAGGUGCAAAAACAUGAGGAUCACCCAUGUAGAAGGCUGAAGAA |  |  | 24.8 | 22
AUCUACCUAGGAUAUACAUGAGGAUCACCCAUGUACAGUUUCAACUAGGGAAACACACGUAGAAGGAGGUAGAU |  |  | 13.6 | 32.6
GGAUUGGACAGAGGAUAUACGUGCUAGAGAUACUAGCAAAAUUUCCUCACAUGAGGAUCACCCAUGUAGAAGGCUGUCCUAUCG |  |  | 15.6 | 378
CCAGGCUUCGAGAAGGACAUGAGGAUCACCCAUGUGCGUGUGAAGCAGCCGUGAGGCUGCAUCAUGUAGGAUAUCGGAGUCUGA |  |  | 71.8 | 396
GUGAAGUAAGGAUAUACAUGAGGAUCACCCAUGUGGAGGAAGGUGAUGGGAGUAGGUAGUAGAAGGUACGAGGA |  |  | 140 | 128
UAAAACGGAGGAUAUACUGACCCUCAAAACAGACGCGCUGGACAUGAGGAUCACCCAUGUAGAAGGCCGAAUGC |  |  | 26.3 | 61.9
UUUUAACAUGAGGAUCACCCAUGUGAGGAUAUCGAAAUUUAUAUUAAUAUUAAUAUUUCGAGAAGGCACAUUUU |  |  | 142 | 154
CUUUUGUGAGGAUAUCAGUAGUAAUACAAUAGUAUUACUAUUGAGAAGGCACAUGAGGAUCACCCAUGUUCCUC |  |  | 39.4 | 156
CGCUACACCCAGAAGGACAUGAGGAUCACCCAUGUAGGAUAUGGGAGACACAGUCCCAUGUAGAGAAACUACGCUAGUGUAGCG | 200 | 81.4 |  | 
GUCAGCUCGUCAGGAUAUACGUCACUGCGUCAGCAGUGUGGUAAGAUCACAUGAGGAUCACCCAUGUAGAAGGGACGAGCUGAU |  |  | 14.1 | 291
AAAGACAGACAUGAGGAUCACCCAUGUUACGAAGAUACUGGGAGAAGGGCGAUUGCAAAGCAAUCGCAGGAUAUUCGUAUUGUC | 25.8 | 13.2 |  | 
GACAUGAGGAUCACCCAUGUCCGGGCCAAGAGAAGAAAUACCAGAAGGACCGGCAGAAAUGUGCGGUAGGAUAUGGGAUUCGUG | 36.4 | 9.15 |  | 
AAAUUUAACGAAGGAUAUGGUUACAUGAGGAUCACCCAUGUAUAUUUUGUGAUCUUGUUUAAGUUCCAGAAGGUCGUAUACAUA |  |  | 74.1 | 294
GGAGCUCCUGACAUGAGGAUCACCCAUGUUCAAUUAUUAAAUCAGGAUAUCGUCUCGAAACGAGACGAGAAGGGAUAUGCUCCU | 5.89 | 6.2 |  | 

— the EternaBench riboswitch data
